From ChEMBL document CHEMBL1136710, “Phenylbutyrates as potent, orally bioavailable vitronectin receptor (integrin alphavbeta3) antagonists” (Bioorg Med Chem Lett, 2003)

What was measured:
Integrin alpha-V/beta-5 = Integrin alpha-V/beta-5 (Homo sapiens, UniProt P06756+P18084); assay: Binding affinity for alphaV-beta5 vitronectin receptor; type: protein-complex assay
Method in brief: (§1)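 Competitive radioligand binding to isolated human integrin, αvβ3 or αvβ5, with 3H-SK&F-107260 as the displaced ligand; Ki values are means of two to three separate experiments.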

Integrin alpha-V/beta-3 [1] = molecular target: T1, Integrin alpha-V/beta-3 (Homo sapiens, UniProt P05106+P06756); assay: Binding affinity for alphav/beta 3 vitronectin receptor in HEK cells; type: cell-based, HEK293
Method in brief: (§2)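 Cell-based αvβ3 assay: HEK 293 cells transfected with human αvβ3; inhibition of adhesion to purified human vitronectin measured; IC50 values are means of two experiments, each in triplicate, run with an internal standard.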

Integrin alpha-V/beta-3 [2] = molecular target: T1, Integrin alpha-V/beta-3; assay: Binding affinity for alphaV-beta3 vitronectin receptor; type: protein-complex assay; method in brief: as §1
[3] = Half life period in rat; type: ADME, organism-based; conditions: in vivo
Method in brief: (§3)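 Rats (three per compound) dosed iv and po; plasma concentration–time data analysed non-compartmentally for half-life and clearance; oral bioavailability calculated from dose-normalized iv and po AUC (area under plasma concentration–time curve).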

[4] = Plasma clearance in rat; type: ADME, organism-based; conditions: read-out: Clp; method in brief: as §3
[5] = Oral bioavailability in rat; type: ADME, organism-based; conditions: in vivo; method in brief: as §3
Integrin alpha-V/beta-3 [6] = molecular target: T1, Integrin alpha-V/beta-3; assay: Inhibition of HEK 293 cell adhesion to vitronectin by human alphaV-beta3 integrin; type: cell-based, HEK293; method in brief: as §2
[7] = molecular target: Integrin alpha-IIb/beta-3 (Homo sapiens, UniProt P05106+P08514); assay: Binding affinity for alphaIIb-beta3 vitronectin receptor; type: protein-complex assay
Homo sapiens = species on record: Homo sapiens; assay: Compound was tested for the inhibition of human vascular smooth muscle cell migration; type: functional

Chain of Integrin alpha-V/beta-5 (P06756 31-889 limits assumed): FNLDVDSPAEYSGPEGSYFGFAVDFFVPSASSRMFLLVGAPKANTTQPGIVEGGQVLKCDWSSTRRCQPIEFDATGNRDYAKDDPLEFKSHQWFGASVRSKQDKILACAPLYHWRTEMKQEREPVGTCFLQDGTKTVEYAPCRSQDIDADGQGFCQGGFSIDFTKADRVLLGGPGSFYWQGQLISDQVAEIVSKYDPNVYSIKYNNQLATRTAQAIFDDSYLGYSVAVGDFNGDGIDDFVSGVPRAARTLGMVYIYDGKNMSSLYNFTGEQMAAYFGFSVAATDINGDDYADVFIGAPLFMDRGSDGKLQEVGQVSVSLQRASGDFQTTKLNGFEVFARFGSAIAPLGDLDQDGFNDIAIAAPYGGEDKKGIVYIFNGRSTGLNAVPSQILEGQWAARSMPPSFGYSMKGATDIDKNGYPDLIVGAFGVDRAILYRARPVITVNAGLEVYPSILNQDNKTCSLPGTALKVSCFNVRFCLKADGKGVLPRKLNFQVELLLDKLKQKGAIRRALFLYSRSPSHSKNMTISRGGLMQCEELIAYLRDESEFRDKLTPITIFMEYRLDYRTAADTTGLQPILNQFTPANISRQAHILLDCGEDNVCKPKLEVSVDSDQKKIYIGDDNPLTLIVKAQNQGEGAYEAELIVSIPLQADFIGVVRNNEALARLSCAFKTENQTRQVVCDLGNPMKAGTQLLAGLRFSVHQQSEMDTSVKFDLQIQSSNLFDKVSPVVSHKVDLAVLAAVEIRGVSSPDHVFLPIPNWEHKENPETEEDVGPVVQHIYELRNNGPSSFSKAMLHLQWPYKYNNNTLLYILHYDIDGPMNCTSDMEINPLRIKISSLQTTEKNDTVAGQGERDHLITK
Chain of Integrin alpha-V/beta-5 (P06756 891-1048 limits assumed): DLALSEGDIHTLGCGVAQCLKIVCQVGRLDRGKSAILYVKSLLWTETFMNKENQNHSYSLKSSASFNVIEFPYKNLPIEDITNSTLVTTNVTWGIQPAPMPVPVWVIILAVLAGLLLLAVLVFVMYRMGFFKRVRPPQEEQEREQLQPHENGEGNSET
Chain of Integrin alpha-V/beta-5 (P18084 24-799 limits assumed): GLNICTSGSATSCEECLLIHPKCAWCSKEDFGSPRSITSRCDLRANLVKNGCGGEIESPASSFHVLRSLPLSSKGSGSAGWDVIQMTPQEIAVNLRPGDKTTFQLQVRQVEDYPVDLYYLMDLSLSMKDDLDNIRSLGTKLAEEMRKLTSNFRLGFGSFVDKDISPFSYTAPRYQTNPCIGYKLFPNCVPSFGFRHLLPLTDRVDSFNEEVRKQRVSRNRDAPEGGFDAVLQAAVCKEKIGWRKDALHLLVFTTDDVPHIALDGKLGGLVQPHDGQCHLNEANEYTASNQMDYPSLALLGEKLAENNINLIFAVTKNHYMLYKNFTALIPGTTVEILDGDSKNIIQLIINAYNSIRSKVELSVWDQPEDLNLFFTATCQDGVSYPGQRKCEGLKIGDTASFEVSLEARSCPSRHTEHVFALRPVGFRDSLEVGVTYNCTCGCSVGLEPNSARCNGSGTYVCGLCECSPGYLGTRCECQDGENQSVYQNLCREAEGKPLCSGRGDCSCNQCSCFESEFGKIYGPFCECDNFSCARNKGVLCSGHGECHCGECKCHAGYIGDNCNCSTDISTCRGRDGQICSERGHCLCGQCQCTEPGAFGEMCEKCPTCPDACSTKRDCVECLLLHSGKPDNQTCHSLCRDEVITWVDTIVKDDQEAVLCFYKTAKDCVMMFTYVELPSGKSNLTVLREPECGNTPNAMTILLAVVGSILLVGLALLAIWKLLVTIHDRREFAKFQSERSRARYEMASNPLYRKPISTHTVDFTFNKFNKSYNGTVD
T1 sequence (P05106 27-788 limits assumed): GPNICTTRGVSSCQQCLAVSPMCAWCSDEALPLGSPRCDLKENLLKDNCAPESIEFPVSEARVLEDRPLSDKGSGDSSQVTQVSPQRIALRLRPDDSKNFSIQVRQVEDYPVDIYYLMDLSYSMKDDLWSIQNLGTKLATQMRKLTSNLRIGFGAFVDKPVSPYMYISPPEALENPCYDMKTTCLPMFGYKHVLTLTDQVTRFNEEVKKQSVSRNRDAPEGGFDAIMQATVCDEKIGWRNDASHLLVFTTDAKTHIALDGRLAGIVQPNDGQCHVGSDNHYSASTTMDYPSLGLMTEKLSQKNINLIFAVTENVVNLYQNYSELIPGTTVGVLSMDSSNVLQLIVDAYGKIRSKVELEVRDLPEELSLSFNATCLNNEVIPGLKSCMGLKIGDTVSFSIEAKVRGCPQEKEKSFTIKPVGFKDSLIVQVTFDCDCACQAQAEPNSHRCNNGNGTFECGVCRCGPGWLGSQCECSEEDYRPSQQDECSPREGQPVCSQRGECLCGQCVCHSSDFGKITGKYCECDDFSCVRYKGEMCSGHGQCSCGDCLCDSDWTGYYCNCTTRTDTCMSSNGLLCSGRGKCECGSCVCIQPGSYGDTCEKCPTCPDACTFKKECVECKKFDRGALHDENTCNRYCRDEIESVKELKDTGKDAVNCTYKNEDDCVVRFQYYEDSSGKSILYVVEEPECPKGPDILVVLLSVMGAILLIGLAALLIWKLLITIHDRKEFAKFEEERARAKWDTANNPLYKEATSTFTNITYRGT
T1 sequence (P06756 31-889 limits assumed): as the sequence (P06756 31-889 limits assumed) above
T1 sequence (P06756 891-1048 limits assumed): as the sequence (P06756 891-1048 limits assumed) above
Chain of Integrin alpha-IIb/beta-3 (P05106 27-788 limits assumed): as the sequence (P05106 27-788 limits assumed) above
Chain of Integrin alpha-IIb/beta-3 (P08514 32-887 limits assumed): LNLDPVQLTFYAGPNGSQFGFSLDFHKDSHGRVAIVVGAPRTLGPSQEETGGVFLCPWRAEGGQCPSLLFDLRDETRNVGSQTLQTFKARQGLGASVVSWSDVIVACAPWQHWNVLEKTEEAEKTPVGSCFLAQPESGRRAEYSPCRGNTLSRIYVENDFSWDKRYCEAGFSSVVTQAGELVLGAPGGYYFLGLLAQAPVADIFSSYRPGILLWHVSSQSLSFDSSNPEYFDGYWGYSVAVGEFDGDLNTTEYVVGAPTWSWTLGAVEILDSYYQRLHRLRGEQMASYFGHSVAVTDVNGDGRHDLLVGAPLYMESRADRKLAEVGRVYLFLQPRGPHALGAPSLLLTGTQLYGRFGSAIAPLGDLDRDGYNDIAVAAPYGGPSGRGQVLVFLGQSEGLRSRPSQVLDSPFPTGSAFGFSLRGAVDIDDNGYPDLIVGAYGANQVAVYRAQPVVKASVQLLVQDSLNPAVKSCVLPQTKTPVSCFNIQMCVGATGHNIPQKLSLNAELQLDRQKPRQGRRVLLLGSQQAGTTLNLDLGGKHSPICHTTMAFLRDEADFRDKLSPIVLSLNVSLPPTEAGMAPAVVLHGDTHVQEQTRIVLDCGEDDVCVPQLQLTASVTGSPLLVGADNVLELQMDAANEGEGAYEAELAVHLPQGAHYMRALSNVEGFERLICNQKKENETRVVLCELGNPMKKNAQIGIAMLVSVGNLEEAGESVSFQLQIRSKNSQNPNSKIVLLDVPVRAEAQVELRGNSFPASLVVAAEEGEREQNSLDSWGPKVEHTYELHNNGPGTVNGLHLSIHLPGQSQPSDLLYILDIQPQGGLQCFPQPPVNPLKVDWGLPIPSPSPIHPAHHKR
Chain of Integrin alpha-IIb/beta-3 (P08514 891-1039 limits assumed): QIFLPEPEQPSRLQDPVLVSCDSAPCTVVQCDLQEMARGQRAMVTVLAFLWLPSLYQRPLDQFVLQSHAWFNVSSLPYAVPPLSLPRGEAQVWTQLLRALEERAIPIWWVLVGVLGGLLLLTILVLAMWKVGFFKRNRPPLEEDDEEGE

Row | Compound | Ki (Integrin alpha-V/beta-5) [nM] | IC50 (Integrin alpha-V/beta-3 [1]) [nM] | Ki (Integrin alpha-V/beta-3 [2]) [nM] | half-life [3] [h] | clearance [4] [mL/min/kg] | bioavailability [5] [%] | IC50 (Integrin alpha-V/beta-3 [6]) [nM] | Ki [7] [nM] | IC50 (Homo sapiens) [nM]
1 | O=C(O)C[C@@H]1Cc2ccc(OCCCNc3ccccn3)cc2Cc2ccccc21 | 2.6 | – | – | – | – | – | – | – | –
2 | O=C(O)C[C@H](Cc1ccc(OCCCNc2ccccn2)cc1)c1ccccc1 | – | 470 | 12 | 2.4 | 7.2 | 100 | – | – | –
3 | O=C(O)CC(Cc1ccc(OCCCNc2ccccn2)cc1)c1ccccc1 (centres undefined) | 6 | – | 32 | – | – | – | 500 | > 10000 | –
4 | O=C(O)C[C@H](Cc1ccc(OCCc2ccc3c(n2)NCCC3)cc1)c1ccccc1 | 2.5 | 30 | 2.5 | 1.58 | 6 | 100 | – | 36000 | 26

The remaining compounds from weak to strong by Ki (Integrin alpha-V/beta-3 [2]), led by results:

Row | Ki (Integrin alpha-V/beta-5) [nM] | IC50 (Integrin alpha-V/beta-3 [1]) [nM] | Ki (Integrin alpha-V/beta-3 [2]) [nM] | half-life [3] [h] | clearance [4] [mL/min/kg] | bioavailability [5] [%] | IC50 (Integrin alpha-V/beta-3 [6]) [nM] | Ki [7] [nM] | IC50 (Homo sapiens) [nM] | Compound
5 | – | – | 170 | – | – | – | – | – | – | O=C(O)C[C@@H](Cc1ccc(OCCCNc2ccccn2)cc1)c1ccccc1
6 | – | 330 | 7 | 5.17 | 4.9 | 100 | – | – | – | CNc1cccc(CCOc2ccc(C[C@@H](CC(=O)O)c3ccccc3)cc2)n1
